Converted amounts (≈) assume the structure as drawn.
Experiments:
[1] = tested on: Plasmodium falciparum; assay: Antimalarial activity against drug-sensitive Plasmodium falciparum NF54 infected in human erythrocytes after 48 hrs by [3H]hypoxanthine assay; type: functional, organism-based
[2] = target: Cytochrome P450 3A4 (Homo sapiens, UniProt P08684); assay: Inhibition of CYP3A4 in human liver microsome by LC-MS/MS analysis; type: ADME, microsomes
[3] = target: Cytochrome P450 2D6 (Homo sapiens, UniProt P10635); assay: Inhibition of CYP2D6 in human liver microsome by LC-MS/MS analysis; type: ADME, microsomes
[4] = target: Cytochrome P450 2C9 (Homo sapiens, UniProt P11712); assay: Inhibition of CYP2C9 in human liver microsome by LC-MS/MS analysis; type: ADME, microsomes
[5] = Clearance in mouse at 5 mg/kg, iv; type: ADME, organism-based; design: dose 5 mg/kg, route intravenous; conditions: in vivo
[6] = tested on: Plasmodium berghei; assay: Antimalarial activity against Plasmodium berghei ANKA infected in NMRI mice (Mus musculus) assessed as host survival time at 10 mg/kg, perorally administered once daily for 3 days (reference value: 6 to 7 days); type: functional; conditions: route oral
[7] = tested on: Plasmodium berghei; assay: Antimalarial activity against Plasmodium berghei ANKA infected in NMRI mice (Mus musculus) assessed as host survival time at 100 mg/kg, perorally administered as single dose (reference value: 6 to 7 days); type: functional; conditions: route oral
[8] = AUC (infinity) in mouse at 25 mg/kg, po; type: ADME, organism-based; design: time infinity, dose 25 mg/kg, route oral; conditions: plasma
Method in brief: (§1)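 Mouse pharmacokinetics. Plasma drug concentration was followed over time. Derived values: Cmax, Tmax, AUC extrapolated to infinity, terminal half-life, and oral bioavailability (F) from the oral and iv exposures.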

[9] = Volume of distribution at steady state in mouse at 5 mg/kg, iv; conditions: in vivo, read-out: Vdss
[10] = Half life in mouse at 25 mg/kg, po; type: ADME, organism-based; design: dose 25 mg/kg, route oral; conditions: in vivo; method in brief: as §1
[11] = Tmax in mouse at 25 mg/kg, po; type: ADME, organism-based; design: dose 25 mg/kg, route oral; conditions: in vivo; method in brief: as §1
[12] = tested on: Mus musculus; assay: Oral bioavailability in mouse at 25 mg/kg; type: ADME, organism-based; conditions: in vivo; method in brief: as §1
[13] = tested on: Plasmodium berghei; assay: Antimalarial activity against Plasmodium berghei ANKA infected in NMRI mice (Mus musculus) assessed as host survival time at 30 mg/kg, perorally administered as single dose (reference value: 6 to 7 days); type: functional; conditions: route oral
[14] = Lipophilicity, log P of the compound; type: physicochemical; conditions: octanol/water
[15] = target: Voltage-gated inwardly rectifying potassium channel KCNH2 (Homo sapiens, UniProt Q12809); assay: Binding affinity to human ERG
[16] = Solubility at pH 6.8; type: physicochemical; conditions: buffer
[17] = Half life in mouse at 5 mg/kg, iv; conditions: in vivo
[18] = Clearance in mouse at 5 mg/kg, iv; conditions: in vivo
[19] = tested on: Plasmodium berghei; assay: Antimalarial activity against Plasmodium berghei ANKA infected in NMRI mice (Mus musculus) assessed as host survival time at 30 mg/kg, perorally administered once daily for 3 days (reference value: 6 to 7 days); type: functional; conditions: route oral
[20] = Cmax in mouse at 25 mg/kg, po; type: ADME, organism-based; design: dose 25 mg/kg, route oral; conditions: in vivo; method in brief: as §1
[21] = tested on: Plasmodium falciparum; assay: Antimalarial activity against chloroquine-resistant Plasmodium falciparum K1 infected in human erythrocytes after 48 hrs by [3H]hypoxanthine assay; type: functional, organism-based
[22] = tested on: Plasmodium berghei; assay: Antimalarial activity against Plasmodium berghei ANKA infected in NMRI mice (Mus musculus) assessed as reduction in parasitaemia at 30 mg/kg, perorally administered as single dose; type: functional; design: scale not given: the % may be the effect or the level left; conditions: route oral
Method in brief: (§2)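 P. berghei-infected mice, 5 per group, given compound orally in 10% ethanol, 30% PEG400, 6% vitamin E TPGS, as a single dose or daily for three days. Parasitemia is measured on day three and reported as percent reduction (activity).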

[23] = tested on: Plasmodium berghei; assay: Antimalarial activity against Plasmodium berghei ANKA infected in NMRI mice (Mus musculus) assessed as reduction in parasitaemia at 30 mg/kg, perorally administered once daily for 3 days; type: functional; design: scale not given: the % may be the effect or the level left; conditions: route oral; method in brief: as §2
[24] = tested on: Plasmodium berghei; assay: Antimalarial activity against Plasmodium berghei ANKA infected in NMRI mice (Mus musculus) assessed as reduction in parasitaemia at 10 mg/kg, perorally administered once daily for 3 days; type: functional; design: scale not given: the % may be the effect or the level left; conditions: route oral; method in brief: as §2
[25] = tested on: Plasmodium berghei; assay: Antimalarial activity against Plasmodium berghei ANKA infected in NMRI mice (Mus musculus) assessed as reduction in parasitaemia at 100 mg/kg, perorally administered as single dose; type: functional; design: scale not given: the % may be the effect or the level left; conditions: route oral; method in brief: as §2

Sequence of Cytochrome P450 3A4 (P08684 whole entry): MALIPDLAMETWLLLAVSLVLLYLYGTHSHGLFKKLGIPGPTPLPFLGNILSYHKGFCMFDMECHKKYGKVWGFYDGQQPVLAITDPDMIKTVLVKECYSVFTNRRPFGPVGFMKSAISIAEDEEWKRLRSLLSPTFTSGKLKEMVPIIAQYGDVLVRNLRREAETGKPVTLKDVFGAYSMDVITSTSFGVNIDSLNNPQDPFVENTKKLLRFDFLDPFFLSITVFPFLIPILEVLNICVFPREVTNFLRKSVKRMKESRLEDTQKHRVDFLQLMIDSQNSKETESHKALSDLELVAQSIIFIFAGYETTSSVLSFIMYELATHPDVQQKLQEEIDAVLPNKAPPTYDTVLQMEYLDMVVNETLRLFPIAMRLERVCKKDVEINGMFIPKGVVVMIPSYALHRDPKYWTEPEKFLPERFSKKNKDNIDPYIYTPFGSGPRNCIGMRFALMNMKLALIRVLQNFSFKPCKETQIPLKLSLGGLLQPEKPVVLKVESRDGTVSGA
Sequence of Cytochrome P450 2C9 (P11712 whole entry): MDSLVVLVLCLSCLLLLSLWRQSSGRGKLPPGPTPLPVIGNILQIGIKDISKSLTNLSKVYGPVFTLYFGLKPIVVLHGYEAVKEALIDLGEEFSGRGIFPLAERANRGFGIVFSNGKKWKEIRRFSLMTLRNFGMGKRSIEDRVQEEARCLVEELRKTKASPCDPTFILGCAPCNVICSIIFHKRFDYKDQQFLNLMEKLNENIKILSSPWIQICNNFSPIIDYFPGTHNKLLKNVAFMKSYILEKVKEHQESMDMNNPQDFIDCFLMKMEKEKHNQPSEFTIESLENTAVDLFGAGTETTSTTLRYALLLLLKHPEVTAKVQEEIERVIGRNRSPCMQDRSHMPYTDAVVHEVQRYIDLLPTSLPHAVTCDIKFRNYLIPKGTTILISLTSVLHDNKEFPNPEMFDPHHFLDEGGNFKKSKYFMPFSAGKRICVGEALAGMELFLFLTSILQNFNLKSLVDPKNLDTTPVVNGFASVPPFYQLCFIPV
Sequence of Cytochrome P450 2D6 (P10635 whole entry): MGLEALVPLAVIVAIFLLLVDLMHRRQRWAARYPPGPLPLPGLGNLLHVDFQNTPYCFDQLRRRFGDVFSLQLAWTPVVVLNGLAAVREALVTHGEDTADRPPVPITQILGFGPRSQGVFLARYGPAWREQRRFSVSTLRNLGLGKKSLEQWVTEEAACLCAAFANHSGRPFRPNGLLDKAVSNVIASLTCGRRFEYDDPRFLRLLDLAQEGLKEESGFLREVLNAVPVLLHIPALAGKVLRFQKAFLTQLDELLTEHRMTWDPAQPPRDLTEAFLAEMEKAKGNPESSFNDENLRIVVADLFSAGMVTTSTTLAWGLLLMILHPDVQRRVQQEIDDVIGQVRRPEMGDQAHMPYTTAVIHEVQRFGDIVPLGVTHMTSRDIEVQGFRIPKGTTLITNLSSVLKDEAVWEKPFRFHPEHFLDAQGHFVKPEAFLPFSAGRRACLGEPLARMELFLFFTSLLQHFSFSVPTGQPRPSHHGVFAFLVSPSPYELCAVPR
Sequence of Voltage-gated inwardly rectifying potassium channel KCNH2 (Q12809 whole entry): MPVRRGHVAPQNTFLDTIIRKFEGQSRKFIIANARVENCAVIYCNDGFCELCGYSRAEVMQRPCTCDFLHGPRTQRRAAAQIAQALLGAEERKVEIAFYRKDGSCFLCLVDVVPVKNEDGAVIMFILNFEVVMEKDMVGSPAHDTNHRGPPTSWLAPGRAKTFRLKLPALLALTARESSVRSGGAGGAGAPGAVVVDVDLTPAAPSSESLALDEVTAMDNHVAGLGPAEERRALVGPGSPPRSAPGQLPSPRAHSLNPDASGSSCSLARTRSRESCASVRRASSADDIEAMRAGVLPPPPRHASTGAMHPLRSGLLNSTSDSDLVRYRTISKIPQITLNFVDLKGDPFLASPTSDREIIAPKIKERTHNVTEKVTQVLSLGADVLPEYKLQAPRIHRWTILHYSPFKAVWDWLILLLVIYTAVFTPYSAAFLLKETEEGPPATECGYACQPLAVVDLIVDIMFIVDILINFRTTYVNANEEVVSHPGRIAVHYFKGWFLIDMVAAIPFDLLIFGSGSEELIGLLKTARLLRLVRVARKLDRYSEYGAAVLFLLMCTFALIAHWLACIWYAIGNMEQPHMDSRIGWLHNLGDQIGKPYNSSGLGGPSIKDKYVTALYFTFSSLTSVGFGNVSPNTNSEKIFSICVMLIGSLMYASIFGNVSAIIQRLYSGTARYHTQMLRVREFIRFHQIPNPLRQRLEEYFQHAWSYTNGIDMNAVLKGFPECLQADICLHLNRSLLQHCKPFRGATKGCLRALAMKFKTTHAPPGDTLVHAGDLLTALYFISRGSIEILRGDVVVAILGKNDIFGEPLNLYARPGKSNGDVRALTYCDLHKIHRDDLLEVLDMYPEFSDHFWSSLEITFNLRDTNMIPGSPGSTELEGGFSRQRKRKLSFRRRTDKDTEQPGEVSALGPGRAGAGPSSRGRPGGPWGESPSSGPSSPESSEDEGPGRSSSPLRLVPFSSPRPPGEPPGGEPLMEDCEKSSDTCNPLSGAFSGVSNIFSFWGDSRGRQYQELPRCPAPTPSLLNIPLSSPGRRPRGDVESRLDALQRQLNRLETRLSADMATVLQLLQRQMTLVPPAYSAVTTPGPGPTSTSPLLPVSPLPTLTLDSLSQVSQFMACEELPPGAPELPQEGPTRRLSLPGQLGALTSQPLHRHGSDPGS

With `C[C@@H]1Cc2c([nH]c3cc(Cl)c(F)cc23)[C@]2(N1)C(=O)Nc1ccc(Cl)cc12` the IC50 [1] was 77 nM, the IC50 [2] was “Not Active” and the IC50 [3] was “Not Active”. For the same molecule, the IC50 [4] was greater than 10000 nM and the clearance [5] was 2.58 mL/min/kg.

For `C[C@H]1Cc2c([nH]c3cc(F)c(F)cc23)[C@@]2(N1)C(=O)Nc1ccc(Cl)cc12`, the Survival [6] was 17.2 days, the IC50 [1] was 0.2 nM and the IC50 [2] was “Not Active”. The Survival [7] was 13 days, the AUC(0-inf) [8] was 71.4 µM·h and the IC50 [3] was “Not Active”. It also gave a Vd [9] of 1.6 L/kg, a half-life [10] of 3.18 h and a Tmax [11] of 2 h. It also gave an F [12] of 53%, a Survival [13] of 12 days and an IC50 [4] of 7350 nM. It also gave a logP [14] of 4, an IC50 [15] greater than 30000 nM and a solubility [16] of 170 µg/mL (≈ 455 µM). The half-life [17] was 2.94 h, the clearance [18] was 8.53 mL/min/kg and the Survival [19] was 29.4 days. The clearance [5] was 8.53 mL/min/kg and the Cmax [20] was 8.32 µM.

For `C[C@@H]1Cc2c([nH]c3ccc(F)cc23)[C@]2(N1)C(=O)Nc1ccc(Cl)cc12`, the IC50 [1] was 182 nM, the IC50 [2] was “Not Active” and the IC50 [3] was “Not Active”. For the same molecule, the IC50 [4] was greater than 10000 nM.

With `C[C@H]1CCc2c([nH]c3ccccc23)[C@@]2(N1)C(=O)Nc1ccc(Br)cc12` the logP [14] was 3.9 and the solubility [16] was 79 µg/mL (≈ 199 µM).

Work on `C[C@@H]1CCc2c([nH]c3ccccc23)[C@]2(N1)C(=O)Nc1ccc(Br)cc12` yielded an IC50 [1] greater than 5000 nM.

Molecule `CC1CCc2c([nH]c3ccccc23)C2(N1)C(=O)Nc1ccc(Cl)cc12` (stereo not given) has an IC50 [1] of 84 nM.

In the case of `O=C1Nc2ccc(Cl)cc2C12NCCCCc1c2[nH]c2ccccc12` (stereo not given), the IC50 [1] is reported as greater than 5000 nM and the IC50 [21] is reported as greater than 5000 nM.

In the case of `O=C1Nc2ccc(Cl)cc2C12NCCc1c2[nH]c2ccccc12` (stereo not given), the IC50 [1] is reported as 126 nM and the IC50 [21] is reported as 104 nM.

Work on `CC1(C)Cc2c([nH]c3ccccc23)C2(N1)C(=O)Nc1ccc(Cl)cc12` (stereo not given) yielded an IC50 [1] of 857 nM and an IC50 [21] of 819 nM.

For `C[C@H]1Cc2c([nH]c3ccc(F)cc23)[C@@]2(N1)C(=O)Nc1ccc(Cl)cc12`, the IC50 [1] was 3 nM, the IC50 [2] was “Not Active” and the IC50 [3] was “Not Active”. The IC50 [4] was 1720 nM, the logP [14] was 3.6 and the solubility [16] was 140 µg/mL (≈ 393 µM). For the same molecule, the clearance [5] was 24 mL/min/kg.

With `C[C@@H]1Cc2c([nH]c3cc(Cl)ccc23)[C@]2(N1)C(=O)Nc1ccc(Cl)cc12` the IC50 [1] was 116 nM, the IC50 [2] was “Not Active” and the IC50 [3] was “Not Active”. It also gave an IC50 [4] greater than 10000 nM.

In the case of `O=C1Nc2ccc(Cl)cc2C12NCCCc1c2[nH]c2ccccc12` (stereo not given), the IC50 [1] is reported as 86 nM and the IC50 [21] is reported as 83 nM.

With `C[C@H]1Cc2c([nH]c3cc(Cl)ccc23)[C@@]2(N1)C(=O)Nc1ccc(Cl)cc12` the IC50 [1] was 4 nM, the IC50 [2] was “Not Active” and the IC50 [3] was “Not Active”. It also gave an IC50 [4] of 4110 nM, a logP [14] of 4.8 and an IC50 [15] greater than 30000 nM. The solubility [16] was 8 µg/mL (≈ 21.5 µM) and the clearance [5] was 60.1 mL/min/kg.

With `C[C@@H]1Cc2c([nH]c3cc(F)c(F)cc23)[C@]2(N1)C(=O)Nc1ccc(Cl)cc12` the IC50 [1] was 83 nM, the IC50 [2] was “Not Active” and the IC50 [3] was “Not Active”. The IC50 [4] was greater than 10000 nM and the clearance [5] was 4.14 mL/min/kg.

In the case of `C[C@H]1[C@H](OC(=O)CCC(=O)O)O[C@@H]2O[C@@]3(C)CC[C@H]4[C@H](C)CC[C@@H]1[C@@]24OO3` [ARTESUNATE], the Survival [6] is reported as 8.1 days, the Survival [7] is reported as 7 days and the Activity [22] is reported as 95.6%. For the same molecule, the Activity [23] was 99%, the Survival [13] was 5.8 days and the Activity [24] was 96%. The Activity [25] was 98% and the Survival [19] was 12.2 days.

`CCN(CC)CCCC(C)Nc1ccnc2cc(Cl)ccc12` (stereo not given) [CHLOROQUINE] showed a Survival [6] of 13.6 days, a Survival [7] of 12.5 days and an Activity [22] of 99.5%. For the same molecule, the Activity [23] was 99.8%, the Survival [13] was 9 days and the Activity [24] was 99.8%. It also gave an Activity [25] of 99.6% and a Survival [19] of 14.3 days.

For `C[C@H]1Cc2c([nH]c3cc(Cl)c(F)cc23)[C@@]2(N1)C(=O)Nc1ccc(Cl)cc12` [CIPARGAMIN], the IC50 [2] was “Not Active”, the IC50 [3] was “Not Active” and the IC50 [4] was 5420 nM.

`CC1CCc2c([nH]c3ccccc23)C2(N1)C(=O)Nc1ccc(Br)cc12` (stereo not given) [SPIROAZEPINEINDOLE] gave an IC50 [1] of 90 nM.

From ChEMBL document CHEMBL1155453, “Spirotetrahydro beta-carbolines (spiroindolones): a new class of potent and orally efficacious compounds for the treatment of malaria” (J Med Chem, 2010)
